Laboratory results taken from ChEMBL document CHEMBL3596194, “Design, synthesis and biological evaluation of bivalent benzoxazolone and benzothiazolone ligands as potential anti-inflammatory/analgesic agents” (Bioorg Med Chem, 2015).
Calls of active or inactive are those of the source. The calls are words filed in the database; no cut-off is given here.

How the values were obtained:
SW1353 = test: Antiinflammatory activity in human SW1353 cells assessed as inhibition of PMA-induced NF-kappaB activity up to 25 ug/ml incubated for 30 mins prior to PMA challenge measured after 8 hrs by luciferase reporter gene assay; assay type: cell-based
Summary of the method: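 SW1353 chondrosarcoma cells grown in DMEM/F12 with 10% FBS at 37 °C, 5% CO2. Cells electroporated with an NF-κB luciferase plasmid (50 μg/mL, 160 V, one 70-ms pulse) and plated at 1.25 × 10⁵ cells/well. After 24 h, compound was added 30 min before PMA (70 ng/mL), then 8 h incubation. Luciferase read-out as % inhibition vs vehicle; IC50 from dose curves. Sp-1 served as a counter-screen.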

SK-OV-3 [1] = test: Cytotoxicity against human SKOV3 cells up to 25 ug/ml after 48 hrs by neutral red assay relative to control; assay type: cell-based; settings: sk-ov-3, 48 h
Summary of the method: (§1)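 Cells grown in RPMI-1640 with 10% bovine calf serum and amikacin at 37 °C, 5% CO2. Seeded at 25,000 cells/well and grown 24 h, then exposed 48 h to samples diluted in serum-free medium. Viability by Neutral Red; % decrease vs vehicle; IC50 from dose curves. Triplicate runs, mean reported; doxorubicin as positive control.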

Vero [2] = test: Cytotoxicity against African green monkey Vero cells after 48 hrs by neutral red assay relative to control; assay type: cell-based; settings: chlorocebus sabaeus
Summary of the method: (§2)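 Cells grown in RPMI-1640 with 10% bovine calf serum and amikacin at 37°C, 5% CO₂. Seeded 25,000 cells/well, grown 24 h, then exposed to compounds diluted in serum-free medium for 48 h. Viability by Neutral Red uptake, % decrease versus vehicle control. IC50 from dose curves, triplicate means. Doxorubicin positive control.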

SK-MEL [3] = test: Cytotoxicity against human SK-MEL cells up to 25 ug/ml after 48 hrs by neutral red assay relative to control; assay type: cell-based; summary of the method: as §1
[4] = Cytotoxicity against pig LLC-PK11 cells up to 25 ug/ml after 48 hrs by neutral red assay relative to control; assay type: cell-based, Sus scrofa; settings: llc-pk11, 48 h; summary of the method: as §1
KB [5] = test: Cytotoxicity against human KB cells up to 25 ug/ml after 48 hrs by neutral red assay relative to control; assay type: cell-based; summary of the method: as §1
BT-549 [6] = test: Cytotoxicity against human BT549 cells up to 25 ug/ml after 48 hrs by neutral red assay relative to control; assay type: cell-based; settings: bt-549, 48 h; summary of the method: as §1
[7] = Antiinflammatory activity in human SW1353 cells assessed as inhibition of PMA-induced NF-kappaB activity incubated for 30 mins prior to PMA challenge measured after 8 hrs by luciferase reporter gene assay; assay type: cell-based
Summary of the method: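 SW1353 cells in DMEM/F12 with 10% FBS, electroporated with NF-κB luciferase plasmid (160 V, one 70-ms pulse), plated at 1.25 × 10⁵ cells/well. After 24 h, graded compound concentrations added 30 min before PMA 70 ng/mL, then 8 h incubation. Luciferase read-out, % inhibition versus vehicle, IC50 from dose curves. Sp-1 reporter served as nonspecific control.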

SK-OV-3 [8] = test: Cytotoxicity against human SKOV3 cells after 48 hrs by neutral red assay relative to control; assay type: cell-based; settings: SK-OV-3, 48 h; summary of the method: as §2
BT-549 [9] = test: Cytotoxicity against human BT549 cells after 48 hrs by neutral red assay relative to control; assay type: cell-based; settings: BT-549, 48 h; summary of the method: as §2
SK-MEL [10] = test: Cytotoxicity against human SK-MEL cells after 48 hrs by neutral red assay relative to control; assay type: cell-based; summary of the method: as §2
KB [11] = test: Cytotoxicity against human KB cells after 48 hrs by neutral red assay relative to control; assay type: cell-based; summary of the method: as §2
[12] = Cytotoxicity against pig LLC-PK11 cells after 48 hrs by neutral red assay relative to control; assay type: cell-based; settings: Sus scrofa, LLC-PK11, 48 h; summary of the method: as §2
Vero [13] = test: Cytotoxicity against African green monkey Vero cells up to 25 ug/ml after 48 hrs by neutral red assay relative to control; assay type: cell-based; settings: chlorocebus sabaeus; summary of the method: as §1
Rattus norvegicus [14] = test: Antiinflammatory activity in albino rat assessed as inhibition of carrageenan-induced paw edema at 30 mg/kg, ip administered 1 hr prior to carrageenan challenge measured 1 hr after induction of inflammation relative to control; assay type: functional
Summary of the method: (§3)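 Adult albino rats of both sexes, 120–150 g, groups of five, pre-hydrated with 3 ml water orally. Compounds suspended in distilled water with few drops Tween 80, given ip 1 h before subplantar s.c. 1% carrageenan into right hind paw. Paw thickness measured by dial calipers, left paw as control. % inhibition = (1 – Lt/Lc) × 100 versus saline/Tween 80 group.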

Rattus norvegicus [15] = test: Antiinflammatory activity in albino rat assessed as inhibition of carrageenan-induced paw edema at 30 mg/kg, ip administered 1 hr prior to carrageenan challenge measured 3 hrs after induction of inflammation relative to control; assay type: functional; summary of the method: as §3
Rattus norvegicus [16] = test: Antiinflammatory activity in albino rat assessed as inhibition of carrageenan-induced paw edema at 30 mg/kg, ip administered 1 hr prior to carrageenan challenge measured 2 hrs after induction of inflammation relative to control; assay type: functional; summary of the method: as §3
Rattus norvegicus [17] = test: Antiinflammatory activity in albino rat assessed as inhibition of carrageenan-induced paw edema at 30 mg/kg, ip administered 1 hr prior to carrageenan challenge measured 4 hrs after induction of inflammation relative to control; assay type: functional; summary of the method: as §3
[18] = molecular target: T1, Nitric oxide synthase, inducible (Mus musculus) (UniProt P29477); test: Antiinflammatory activity in mouse RAW264.7 cells assessed as inhibition of LPS-induced iNOS activity up to 25 ug/ml incubated for 30 mins prior to LPS challenge measured after 24 hrs by Griess assay; assay type: cell-based
T1 sequence (whole entry): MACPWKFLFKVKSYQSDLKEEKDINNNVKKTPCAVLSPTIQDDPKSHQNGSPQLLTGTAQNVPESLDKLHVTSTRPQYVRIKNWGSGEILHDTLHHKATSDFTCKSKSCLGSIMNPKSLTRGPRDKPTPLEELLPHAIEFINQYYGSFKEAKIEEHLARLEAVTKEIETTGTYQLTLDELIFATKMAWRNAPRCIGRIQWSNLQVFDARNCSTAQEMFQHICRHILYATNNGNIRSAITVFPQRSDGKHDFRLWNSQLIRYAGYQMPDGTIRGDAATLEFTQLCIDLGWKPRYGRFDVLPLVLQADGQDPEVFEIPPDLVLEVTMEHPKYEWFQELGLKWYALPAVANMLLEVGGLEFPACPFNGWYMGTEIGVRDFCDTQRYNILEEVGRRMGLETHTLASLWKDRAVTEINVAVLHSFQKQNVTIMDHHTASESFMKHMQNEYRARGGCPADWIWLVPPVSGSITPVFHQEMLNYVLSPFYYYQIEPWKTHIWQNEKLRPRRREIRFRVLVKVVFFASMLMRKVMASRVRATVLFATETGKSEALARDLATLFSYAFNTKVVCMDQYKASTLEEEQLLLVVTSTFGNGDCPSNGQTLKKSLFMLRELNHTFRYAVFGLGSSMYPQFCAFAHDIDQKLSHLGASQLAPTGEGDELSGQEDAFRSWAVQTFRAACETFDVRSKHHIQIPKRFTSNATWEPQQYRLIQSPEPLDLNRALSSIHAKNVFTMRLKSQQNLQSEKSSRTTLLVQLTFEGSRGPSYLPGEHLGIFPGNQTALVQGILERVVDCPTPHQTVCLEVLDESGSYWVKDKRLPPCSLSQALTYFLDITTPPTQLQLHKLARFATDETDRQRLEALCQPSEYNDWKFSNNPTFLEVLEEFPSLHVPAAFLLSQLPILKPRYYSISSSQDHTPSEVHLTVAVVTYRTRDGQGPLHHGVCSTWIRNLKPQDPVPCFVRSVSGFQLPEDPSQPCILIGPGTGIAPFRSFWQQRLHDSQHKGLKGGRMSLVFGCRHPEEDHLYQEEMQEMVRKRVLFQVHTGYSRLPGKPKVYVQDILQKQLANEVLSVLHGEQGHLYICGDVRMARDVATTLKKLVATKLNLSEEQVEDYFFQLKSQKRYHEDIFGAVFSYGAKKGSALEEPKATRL
Summary of the method: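 RAW264.7 macrophages seeded at 50,000 cells/well and grown 24 h to ≥75% confluency. Compounds in serum-free medium added 30 min before LPS (5 μg/mL), then 24 h incubation. Nitrite in the supernatant measured with Griess reagent.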

Mus musculus = test: Antinociceptive activity in ip dosed Swiss mouse assessed as inhibition of acetic acid-induced writhing response administered 15 mins prior to acetic acid challenge measured for 20 mins relative to vehicle-treated control; assay type: functional, organism-based
Summary of the method: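 Mice dosed i.p. with compound or vehicle 15 min before testing, or with indomethacin 3 mg/kg i.p. 30 min before. After 15 min habituation in an enclosure, 0.9% acetic acid given i.p. (1 ml/0.1 kg) and writhes counted for 20 min. Non-responders excluded; n = 4-6; mean ± SD.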

SMILES	inhibition (SW1353)	Activity (SK-OV-3 [1])	IC50 (Vero [2]) [µM]	Activity (SK-MEL [3])	Activity [4]	Activity (KB [5])	Activity (BT-549 [6])	IC50 [7] [µM]	IC50 (SK-OV-3 [8]) [µM]	IC50 (BT-549 [9]) [µM]	IC50 (SK-MEL [10]) [µM]	IC50 (KB [11]) [µM]	IC50 [12] [µM]	Activity (Vero [13])	inhibition in vivo at 30 mg/kg (Rattus norvegicus [14]) [%]	inhibition in vivo at 30 mg/kg (Rattus norvegicus [15]) [%]	inhibition in vivo at 30 mg/kg (Rattus norvegicus [16]) [%]	inhibition in vivo at 30 mg/kg (Rattus norvegicus [17]) [%]	inhibition [18]	inhibition (Mus musculus)
O=c1oc2ccccc2n1CCCCCN1CCN(CCCCn2c(=O)oc3ccccc32)CC1	inactive	Non-toxic	17.6	Non-toxic	Non-toxic	Non-toxic	Non-toxic													
O=c1oc2ccccc2n1CCCCCN1CCN(CCCCCn2c(=O)oc3ccccc32)CC1		Non-toxic	19.4	Non-toxic	Non-toxic	Non-toxic	Non-toxic	3.43												
COc1cccc2c1C(=O)c1c(O)c3c(c(O)c1C2=O)C[C@@](O)(C(=O)CO)C[C@@H]3O[C@H]1C[C@H](N)[C@H](O)[C@H](C)O1 [DOXORUBICIN]			0.92						0.2	0.17	0.14	0.22	0.79							
c1ccc2oc(SCCCCN3CCN(CCCCSc4nc5ccccc5o4)CC3)nc2c1		Non-toxic						1.4		22.5	25	25	23.5	Non-toxic						
O=c1sc2ccccc2n1CCCCCN1CCN(CCn2c(=O)sc3ccccc32)CC1		Non-toxic	23.8	Non-toxic	Non-toxic	Non-toxic	Non-toxic	1.71												
O=C(c1ccccc1)c1ccc2n1CCC2C(=O)O (stereo unspecified) [KETOROLAC]															70.5	75.4	74.2	79.3		
O=c1sc2ccccc2n1CCCCCN1CCN(CCCCCn2c(=O)sc3ccccc32)CC1					Non-toxic	Non-toxic			25	19.3	19.8			Non-toxic						
O=c1sc2ccccc2n1CCCCCCN1CCN(CCCCCn2c(=O)sc3ccccc32)CC1			25	Non-toxic	Non-toxic	Non-toxic		1.06	25	19.6					33.9	34.7	41.1	34.9		
O=c1sc2ccccc2n1CCCN1CCN(CCn2c(=O)sc3ccccc32)CC1	inactive	Non-toxic		Non-toxic		Non-toxic	Non-toxic						24.1	Non-toxic					inactive	
O=c1sc2ccccc2n1CCCN1CCN(CCCn2c(=O)sc3ccccc32)CC1	inactive	Non-toxic		Non-toxic		Non-toxic	Non-toxic						23.5	Non-toxic						
O=c1sc2ccccc2n1CCCCCCN1CCN(CCCCCCn2c(=O)sc3ccccc32)CC1				Non-toxic	Non-toxic			0.41	24.3	24.3		20.8		Non-toxic	32.2	39.3	37.5	36.9		Dose-dependent effect
O=c1sc2ccccc2n1CCCCN1CCN(CCCn2c(=O)sc3ccccc32)CC1		Non-toxic		Non-toxic		Non-toxic	Non-toxic	1.71					19.2	Non-toxic						
O=c1sc2ccccc2n1CCCCCCN1CCN(CCCCn2c(=O)sc3ccccc32)CC1		Non-toxic			Non-toxic			0.83		21.3	14.5	19.5		Non-toxic						
O=c1oc2ccccc2n1CCCN1CCN(CCn2c(=O)oc3ccccc32)CC1	inactive	Non-toxic		Non-toxic	Non-toxic	Non-toxic	Non-toxic							Non-toxic					inactive	
c1ccc2sc(SCCCCN3CCN(CCCCSc4nc5ccccc5s4)CC3)nc2c1		Non-toxic			Non-toxic		Non-toxic	0.34			17.5	25		Non-toxic	59.9	63.4	64.3	47.1		Dose-dependent effect
